# Source: ChEMBL document CHEMBL1126696, “N-(arylalkyl)farnesylamines: new potent squalene synthetase inhibitors” (J Med Chem, 1993)
# Target: T1, Squalene synthase (Rattus norvegicus, UniProt Q02769)
# T1 sequence (Q02769 whole entry): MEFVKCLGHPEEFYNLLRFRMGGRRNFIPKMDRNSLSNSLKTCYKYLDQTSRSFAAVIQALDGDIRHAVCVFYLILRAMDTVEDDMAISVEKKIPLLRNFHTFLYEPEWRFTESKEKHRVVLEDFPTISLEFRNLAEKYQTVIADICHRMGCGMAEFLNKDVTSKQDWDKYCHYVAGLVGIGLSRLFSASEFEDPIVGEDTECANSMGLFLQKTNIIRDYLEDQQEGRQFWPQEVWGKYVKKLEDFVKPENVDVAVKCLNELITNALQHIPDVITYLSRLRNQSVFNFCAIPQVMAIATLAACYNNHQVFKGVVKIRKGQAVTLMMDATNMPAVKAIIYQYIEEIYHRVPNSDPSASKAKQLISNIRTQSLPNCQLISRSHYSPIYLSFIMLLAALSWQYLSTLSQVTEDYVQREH
# Assay: Inhibitory activity against squalene synthetase in rat liver microsomes
# Design: species or system Microsome
# Procedure, shortened: (§1)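 Rat liver microsomes (about 1 mg/mL protein) were prepared in pH 7.4 phosphate buffer with EDTA and stored at -80 °C. Samples were preincubated at 37 °C under nitrogen for 5 min. Final NADPH was 1.2 mM and MgCl2 5 mM. Tritiated farnesyl pyrophosphate started a 10-min reaction at 37 °C under nitrogen. Products were counted by liquid scintillation. Reactions ran in duplicate at several concentrations across at least four independent assays. IC50 was derived by linear regression of the pooled data.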
row,Compound,IC50 [µM]
1,CCN(C/C=C(\C)CC/C=C(\C)CCC=C(C)C)C/C=C(\C)CC/C=C(\C)CCC=C(C)C,182
2,CC(C)=CCC/C(C)=C/CC/C(C)=C/COCc1cccnc1,33
3,CC(C)=CCC/C(C)=C/CC/C(C)=C/COC/C=C(\C)CC/C=C(\C)CCC=C(C)C,828
4,CC(C)=CCC/C(C)=C/CCC(C)CNCc1cccnc1 (stereo not given),23
5,CC(C)=CCC/C(C)=C/CC/C(C)=C/CNC/C=C(\C)CC/C=C(\C)CCC=C(C)C,48

# The remaining lines, values ahead:
row,IC50 [µM],Compound
1,7,CC(C)CCCC(C)CCCC(C)CCNCc1cccnc1 (stereo not given)
2,1,CC(C)=CCC/C(C)=C/CC/C(C)=C/CNCC(C)CC/C=C(\C)CCC=C(C)C (stereo not given)
3,0.05,CC(C)=CCC/C(C)=C/CC/C(C)=C/CNCc1cccnc1
4,23,CC(C)=CCC/C(C)=C/CNCc1cccnc1
5,0.1,CC(C)=CCC/C(C)=C/CC/C(C)=C/CNCc1ccccc1
6,0.1,CC(C)=CCC/C(C)=C/CC/C(C)=C/CNCc1ccncc1
7,4.9,CCN(C/C=C(\C)CC/C=C(\C)CCC=C(C)C)Cc1cccnc1
8,0.6,CCNC/C=C(\C)CC/C=C(\C)CCC=C(C)C

# Target: T1, Squalene synthase
# Assay: Tested for inhibitory activity against squalene synthetase in the presence of inorganic pyrophosphate (PPi)
# Procedure, shortened: as §1
row,IC50 [µM],Compound
1,0.004,CC(C)=CCC/C(C)=C/CC/C(C)=C/CNCc1cccnc1
2,0.01,CC(C)=CCC/C(C)=C/CC/C(C)=C/CNCc1ccccc1
